In ChEMBL document CHEMBL4004812, “Semisynthesis of (-)-Rutamarin Derivatives and Their Inhibitory Activity on Epstein-Barr Virus Lytic Replication” (J Nat Prod, 2017):
pIC50: −log10 of the molar value. Activity calls are given as the source filed them. No cut-off for these calls is given here.

Assays:
Human gammaherpesvirus 4 = experiment: Inhibition of TPA/sodium butyrate-induced EBV lytic DNA replication in human P3HR1 cells incubated for 48 hrs post TPA/sodium butyrate induction by real-time PCR method; type: functional, cell-based; settings: for pIC50: human gammaherpesvirus 4, P3HR-1, 48 h
Method in brief: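 P3HR-1 cells were induced with TPA (20 ng/mL) plus sodium butyrate (0.3 mM) and given varied compound concentrations 3 h later. Total cellular DNA was purified 48 h postinduction. EBV DNA content was taken as (induced − noninduced) over the same difference in untreated cells, and IC50 was derived from the dose-response curve.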

P3HR-1 [1] = experiment: (§1) Cytotoxicity against human P3HR1 cells assessed as decrease in cell viability after 2 days by trypan blue staining-based light microscopic method; settings: p3hr-1, 48 h
Method in brief: (§2)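 EBV-positive Burkitt's lymphoma P3HR-1 (clone 16) cells were grown in RPMI 1640 with 10% FBS, streptomycin and penicillin. They were exposed to the compounds, and viable cells were counted by Trypan blue exclusion under a light microscope 2 days post-treatment. Viability was expressed relative to untreated control cells, and CC50 was fitted from dose-response curves.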

[2] = Selectivity index, ratio of CC50 for human P3HR1 cells to IC50 for TPA/sodium butyrate-induced EBV lytic DNA replication
Method in brief: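 SI = CC50/IC50. CC50 came from Trypan blue viability counts 2 days after treatment. IC50 came from EBV DNA content 48 h after TPA/butyrate induction of P3HR-1 cells, with compound added at 3 h.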

[3] = as §1; design: species or system P3HR-1; settings: P3HR1 cells; method in brief: as §2
P3HR-1 [4] = experiment: Cytotoxicity against human P3HR1 cells assessed as decrease in cell viability at 10 uM after 2 days by trypan blue staining-based light microscopic method; settings: p3hr-1, 48 h; method in brief: as §2

SMILES	inhibition (Human gammaherpesvirus 4)	pIC50 (Human gammaherpesvirus 4)	Ratio CC50/IC50 [2]	CC50 at 48 h [3]	further results
C=CC(C)(C)c1cc2cc3c(cc2oc1=O)O[C@@H](C(C)(C)OC(=O)NCCC#N)C3	Active	–	–	–	–
C=CC(C)(C)c1cc2cc3c(cc2oc1=O)O[C@@H](C(C)(C)O)C3	–	4.16	–	–	–
C=CC(C)(C)c1cc2cc3c(cc2oc1=O)O[C@@H](C(C)(C)OC(=O)OCCc1ccccc1)C3	inactive	–	–	–	Activity (P3HR-1 [1]): Toxic
C=CC(C)(C)c1cc2cc3c(cc2oc1=O)O[C@@H](C(C)(C)OC(=O)CNCC)C3	Active	–	<3	–	Activity (P3HR-1 [1]): Toxic
C=CC(C)(C)c1cc2cc3c(cc2oc1=O)O[C@@H](C(C)(C)OC(=O)NCCc1ccc(F)cc1)C3	–	5.85	–	–	–
C=CC(C)(C)c1cc2cc3c(cc2oc1=O)O[C@@H](C(C)(C)OC(=O)CNC1CCCC1)C3	–	5.70	> 20	40.8 µM	–
C=CC(C)(C)c1cc2cc3c(cc2oc1=O)O[C@@H](C(C)(C)OC(=O)OCCc1ccncc1)C3	–	6.49	211	67.6 µM	–
C=CC(C)(C)c1cc2cc3c(cc2oc1=O)O[C@@H](C(C)(C)OC(=O)OCc1ccccn1)C3	Active	–	–	–	–
C=CC(C)(C)c1cc2cc3c(cc2oc1=O)O[C@@H](C(C)(C)OC(=O)NCCOC(C)=O)C3	Active	–	–	–	–
C=CC(C)(C)c1cc2cc3c(cc2oc1=O)O[C@@H](C(C)(C)OC(=O)NCCCCN)C3	Active	–	–	–	–
C=CC(C)(C)c1cc2cc3c(cc2oc1=O)O[C@@H](C(C)(C)OC(C)=O)C3	–	4.86	>10	> 140 µM	–
C=CC(C)(C)c1cc2cc3c(cc2oc1=O)O[C@@H](C(C)(C)OC(=O)NCCO)C3	Active	–	–	–	–
C=CC(C)(C)c1cc2cc3c(cc2oc1=O)OC(C(C)(C)OC(=O)OCCc1scnc1C)C3 (stereo not drawn)	Active	–	–	–	–
C=CC(C)(C)c1cc2cc3c(cc2oc1=O)O[C@@H](C(C)(C)OC(=O)CNCCc1ccc(F)cc1)C3	–	6.12	56	42.6 µM	–
C=CC(C)(C)c1cc2cc3c(cc2oc1=O)O[C@@H](C(C)(C)OC(=O)CNCC1CCCO1)C3 (stereo partly drawn)	Active	–	–	–	–
C=CC(C)(C)c1cc2cc3c(cc2oc1=O)O[C@@H](C(C)(C)OC(=O)C=C(C)C)C3	–	5.68	>47	> 100 µM	–
C=CC(C)(C)c1cc2cc3c(cc2oc1=O)O[C@@H](C(C)(C)OC(=O)CCl)C3	–	–	–	–	Activity (P3HR-1 [4]): Toxic
C=CC(C)(C)c1cc2cc3c(cc2oc1=O)O[C@H](C(C)(C)OC(C)=O)C3	–	5.15	>21	> 150 µM	–
C=CC(C)(C)c1cc2cc3c(cc2oc1=O)O[C@@H](C(C)(C)OC(=O)c1ccccc1)C3	–	5.35	83	370 µM	–
C=CC(C)(C)c1cc2cc3c(cc2oc1=O)O[C@@H](C(C)(C)OC(=O)CNCCCC)C3	Active	–	<3	–	Activity (P3HR-1 [1]): Toxic
C=CC(C)(C)c1cc2cc3c(cc2oc1=O)O[C@@H](C(C)(C)OC(=O)OCCN1C(=O)c2ccccc2C1=O)C3	–	6.08	>120	> 100 µM	–
C=CC(C)(C)c1cc2cc3c(cc2oc1=O)O[C@@H](C(C)(C)OC(=O)CNC)C3	Active	–	<3	–	Activity (P3HR-1 [1]): Toxic
C=CC(C)(C)c1cc2cc3c(cc2oc1=O)O[C@@H](C(C)(C)OC(=O)OCCc1ccccn1)C3	–	5.21	7	42.7 µM	–
C=CC(C)(C)c1cc2cc3c(cc2oc1=O)O[C@@H](C(C)(C)OC(=O)OCCc1ccc(CC)cn1)C3	–	5.82	801	1200 µM	–
C=CC(C)(C)c1cc2cc3c(cc2oc1=O)O[C@@H](C(C)(C)OC(=O)CNCc1ccco1)C3	Active	–	–	–	–
C=CC(C)(C)c1cc2cc3c(cc2oc1=O)O[C@@H](C(C)(C)OC(=O)NCCN)C3	Active	–	–	–	–
